This note sets out measurements from ChEMBL document CHEMBL1156412, “Absolute stereostructures of three new sesquiterpenes from the fruit of Alpinia oxyphylla with inhibitory effects on nitric oxide production and degranulation in RBL-2H3 cells” (J Nat Prod, 2002).

Data set [1] has as its system Macrophage. Description: Inhibition of LPS-induced NO production in ddY mouse macrophages assessed as […] accumulation at 100 uM after 20 hrs by Griess reagent method relative to control. The class given is functional. A digest of the protocol:
(§1)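 Adherent peritoneal macrophages from male ddY mice, 5 × 10^5 cells/well, in RPMI 1640 with 5% FCS. Cultured 20 h with 10 µg/mL LPS and compound (3-100 µM, 0.5% DMSO final). Nitrite in the medium measured with Griess reagent. Inhibition % = (A−B)/(A−C)×100 against LPS-only and unstimulated wells. N=4; IC50 determined graphically.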

Data set [2] relates to Macrophage. Kind of data set: Inhibition of LPS-induced NO production in ddY mouse macrophages assessed as […] accumulation after 20 hrs by Griess reagent method. The class given is functional, cell-based. A digest of the protocol: as §1
Background: The Griess reaction detects nitrite, a stable product of nitric oxide.

The subject of data set [3] is Macrophage. Kind of data set: Inhibition of LPS-induced NO production in ddY mouse macrophages assessed as nitrite accumulation at 3 uM after 20 hrs by Griess reagent method relative to control.
In data set [4] the test system is RBL-2H3. Kind of data set: Inhibition of rat RBL2H3 cell degranulation assessed as inhibition of beta-hexosamidase release at 10 uM after 10 mins by microplate reader assay relative to control. The class given is functional. The settings on record: RBL-2H3, 10 min. A digest of the protocol: (§2)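 RBL-2H3 cells, 2 × 10^5/well, sensitized overnight with 0.45 µg/mL anti-DNP IgE. Cells washed, then held in Siraganian buffer (pH 7.2, glucose, CaCl2, 0.1% BSA). Sample (0.1% DMSO final) added for 10 min, then DNP-BSA (10 µg/mL final) for 10 min at 37 °C. Supernatant β-hexosaminidase assayed on 1 mM p-nitrophenyl-N-acetyl-β-D-glucosaminide, pH 4.5, 1 h, 405 nm. Inhibition corrected for blank and spontaneous release; N=4.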

Data set [5] in a line: Cytotoxicity against ddY mouse macrophages after 20 hrs by MTT assay. The settings on record: macrophage. The class given is cell-based. A digest of the protocol: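 Peritoneal exudate macrophages from male ddY mice (adherent after 1 h preculture, >95% macrophages) in RPMI 1640 with 5% FCS. Exposed to 10 µg/mL LPS plus test compound, 0.5% DMSO final, for 20 h. MTT then added for 4 h. Formazan dissolved in 2-propanol/0.04 M HCl and read at 570 nm (reference 655 nm).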
In general terms: Tetrazolium dyes change colour on reduction, which living cells bring about.

The test system of data set [6] is RBL-2H3. Description: Inhibition of rat RBL2H3 cell degranulation assessed as inhibition of beta-hexosamidase release at 30 uM after 10 mins by microplate reader assay relative to control. The class given is functional. As to conditions: RBL-2H3, 10 min. An outline of the steps:
as §2

For data set [7], the system named is Macrophage. Kind of data set: Inhibition of LPS-induced NO production in ddY mouse macrophages assessed as […] accumulation at 30 uM after 20 hrs by Griess reagent method relative to control. The class given is functional. An outline of the steps:
as §1

In data set [8] the test system is RBL-2H3. Description: Inhibition of rat RBL2H3 cell degranulation assessed as inhibition of beta-hexosamidase release at 100 uM after 10 mins by microplate reader assay relative to control. The class given is functional. As to conditions: RBL-2H3, 10 min. An outline of the steps: as §2
The test system of data set [9] is Macrophage. Description: Inhibition of LPS-induced NO production in ddY mouse macrophages assessed as […] accumulation at 10 uM after 20 hrs by Griess reagent method relative to control. The class given is functional. A digest of the protocol: as §1
For data set [10], the system named is RBL-2H3. Description: Inhibition of rat RBL2H3 cell degranulation assessed as inhibition of beta-hexosamidase release after 10 mins by microplate reader assay. The class given is functional, cell-based. The settings on record: RBL-2H3, 10 min. A digest of the protocol: as §2

Usually inhibition stands for the change of the read-out against control, counted positive when it falls. As usually defined, the IC50 is the concentration needed to halve the response being measured. As to `C=C1CC[C@H]2C(C)(C)CCC[C@]2(C)[C@H]1C/C=C(/C=O)CC=O`, the inhibition at 100 µM in data set [1] is 95.6%; in [8], 42%. In addition, in [2], the concentration for half-maximal inhibition (IC50) worked out at 22 µM. Further, in data set [3], the inhibition at 3 µM is -4.7%. Also, the inhibition at 10 µM was -0.9% in [4] and 9.3% in data set [9]. The Activity result in data set [5] is “Toxic”. The inhibition at 30 µM in data set [6] stood at 13.1%; in data set [7], 68.1%.
For `C=C(C)[C@@H]1CC=C2[C@@H](O)CC[C@@H](C)[C@]2(C)C1`, the inhibition at 100 µM is 65.3% in data set [1] and -8% in [8]. The half-maximal inhibitory concentration (IC50) in [2] was 48 µM. For the same compound, in data set [3], the inhibition at 3 µM turned out to be 5.8%. Further, the inhibition at 10 µM in data set [4] is -5%; in data set [9], 1.8%. Besides, the results for the inhibition at 30 µM in data set [6] and in data set [7] were -9.2% and 31%, respectively.
With `C=C(C)[C@@H]1CC[C@@]2(C)CCC[C@@](C)(O)[C@@H]2C1`, the inhibition at 100 µM is 73.3% in data set [1] and 11.9% in data set [8]. For the same compound, the IC50 in data set [2] stood at 39 µM. Also, in data set [3], the inhibition at 3 µM came to 2.5%. Besides, the inhibition at 10 µM in data set [4] came out at 2.9%; in data set [9], 19.2%. Further, the inhibition at 30 µM came to 4.4% in [6] and 42.2% in data set [7].
On to `COc1cc(/C=C/C(=O)CC(=O)/C=C/c2ccc(O)c(OC)c2)ccc1O` [CURCUMIN], for which the inhibition at 30 µM in data set [6] turned out to be 14.2%. Further, the inhibition at 100 µM in data set [8] is 62.6%. For the same compound, the 50% inhibitory concentration (IC50) in [10] worked out at 3 µM.
With `C=C(C)[C@@H]1CC[C@@]2(C)CC[C@@H](O)C(=C)C2C1` (some centres not stated) [ISOCYPEROL], the inhibition at 100 µM in [1] is 96.8%; in [8], -28.9%. The concentration for half-maximal inhibition (IC50) in data set [2] is 21 µM. Also, in [3], the inhibition at 3 µM is 10.3%. Moreover, the inhibition at 10 µM in data set [4] is -5.3%; in [9], 23.9%. The results for the inhibition at 30 µM in data set [6] and in data set [7] were -11.9% and 64.4%, respectively.
Take `COc1cc(O)c2c(=O)c(O)c(-c3ccccc3)oc2c1` [IZALPININ]: the inhibition at 100 µM in [1] was 41.5%; in data set [8] it was 27.5%. For the same compound, the 50% inhibitory concentration (IC50) in data set [2] is greater than 30 µM. Further, the inhibition at 3 µM in data set [3] came out at 6.3%. Also, the inhibition at 10 µM in data set [4] worked out at 1.6%; in data set [9], 14.6%. Besides, the Activity result in data set [5] was “Toxic”. Moreover, the values for the inhibition at 30 µM in [6] and in [7] were 8.7% and 13.4%, respectively.
As to `O=c1cc(-c2ccc(O)c(O)c2)oc2cc(O)cc(O)c12` [LUTEOLIN], the concentration for half-maximal inhibition (IC50) in data set [10] was 82 µM.
Turning to `C=C(C)[C@@H]1CCC2=CC(=O)C[C@@H](C)[C@]2(C)C1` [NOOTKATONE], the inhibition at 100 µM in data set [1] is 86.9%; in data set [8] it was 25.8%. In addition, the IC50 in [2] worked out at 34 µM. Further, in data set [3], the inhibition at 3 µM is -6.2%. Besides, the inhibition at 10 µM is 2% in data set [4] and 10.7% in data set [9]. The inhibition at 30 µM in data set [6] came to 8.2%; in data set [7] it was 44.8%.
For the compound `CC(C)[C@@H]1CCC(=O)C2=C1[C@H](O)[C@](C)(O)CC2` [OXYPHYLLENODIOL A], the inhibition at 100 µM in data set [1] was found to be 102%; in data set [8] it was 1.7%. The half-maximal inhibitory concentration (IC50) in data set [2] stood at 28 µM. Moreover, the inhibition at 3 µM in data set [3] was 11.8%. The results for the inhibition at 10 µM in data set [4] and in data set [9] were 1.1% and 16.9%, respectively. The inhibition at 30 µM amounted to 0.4% in data set [6] and 52.5% in data set [7].
As to `CC(C)[C@H]1CCC(=O)C2=C1[C@H](O)[C@](C)(O)CC2` [OXYPHYLLENODIOL B], the inhibition at 100 µM in [1] is 40.1%; in [8] it was -3.1%. In addition, the half-maximal inhibitory concentration (IC50) in data set [2] is greater than 100 µM. In addition, the inhibition at 3 µM in [3] is -4.2%. The results for the inhibition at 10 µM in data set [4] and in data set [9] were -4.3% and -0.4%, respectively. The figures for the inhibition at 30 µM in data set [6] and in data set [7] were -3.3% and 19.6%, respectively.
Consider `C[C@@]12CCC(=O)C=C1[C@@](C)(O)[C@H](O)CC2` [OXYPHYLLENONE A], for which the inhibition at 100 µM in [1] is 85.7%; in data set [8], -4.7%. In addition, in data set [2], the 50% inhibitory concentration (IC50) was determined as 35 µM. Besides, in [3], the inhibition at 3 µM was determined as 1.6%. For the same compound, the inhibition at 10 µM in data set [4] was -3.3%; in data set [9] it was -2.9%. Besides, the results for the inhibition at 30 µM in data set [6] and in [7] were -4.5% and 43%, respectively.
`C[C@@]12CCC(=O)C=C1[C@](C)(O)[C@H](O)CC2` [OXYPHYLLENONE B]: the inhibition at 100 µM in [1] was 41.2%; in data set [8] it was -1.8%. In addition, in data set [2], the IC50 was greater than 100 µM. Also, in data set [3], the inhibition at 3 µM was -8.1%. The inhibition at 10 µM is -0.8% in data set [4] and 0.4% in [9]. For the same compound, the inhibition at 30 µM in data set [6] is -1.3%; in data set [7], 19.2%.
On to `C=C(C)[C@H]1C=C2[C@](C)(CCC[C@@]2(C)O)CC1` [OXYPHYLLOL A], for which the inhibition at 100 µM in data set [1] was 74.2%; in [8], -24%. Further, in [2], the IC50 was 42 µM. In data set [3], the inhibition at 3 µM amounted to 12.5%. For the same compound, the inhibition at 10 µM is -8.3% in data set [4] and 19.3% in data set [9]. In addition, the inhibition at 30 µM in data set [6] was -15.1%; in [7], 40.4%.
With `C=C(C)[C@@H]1CC[C@@]2(O)[C@@H](O)CC[C@@H](C)[C@]2(C)C1` [OXYPHYLLOL C], in [4], the inhibition at 10 µM is -1.1%. Besides, the inhibition at 30 µM in [6] stood at 2.4%. Also, in data set [8], the inhibition at 100 µM is 8.2%.
`COc1cc(O)c2c(=O)cc(-c3ccccc3)oc2c1` [TECHTOCHRYSIN]: the inhibition at 100 µM in data set [1] turned out to be 87.6%; in [8] it was 75.1%. Besides, the IC50 in data set [2] stood at 23 µM; in [10] it was 49 µM. Further, the inhibition at 3 µM in [3] was -0.1%. For the same compound, the inhibition at 10 µM in data set [4] was determined as 11.9%; in data set [9], 19.2%. In addition, the Activity entry in data set [5] is reported as “Toxic”. Further, the inhibition at 30 µM in data set [6] is 40.8%; in data set [7], 60.6%.
Regarding `CNC(=N)NCCC[C@H](N)C(=O)O` [TILARGININE], in data set [1], the inhibition at 100 µM came out at 79.2%. In addition, the IC50 in data set [2] stood at 28 µM. In addition, in data set [3], the inhibition at 3 µM was found to be 2%. In [7], the inhibition at 30 µM is 52.3%. Besides, the inhibition at 10 µM in [9] amounted to 17.7%.
